Screening data deposited in PubChem by The Scripps Research Institute Molecular Screening Center.
In the library only some 3.1% were active in any assay of this set; here they are far more common.
GalR3 antagonist – antagonists of human GalR3; 360,000 compounds, 0.44% hits; inhibition, % at 3 µM; O60755; HEK293 GalR3-CNG cAMP membrane potential fluorescence; galR3 body fused to GalR1 C-terminus; AID 651719;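 active means inhibition above the screen-wide average plus 3 SD, cut at about 13% in these data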;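 further: forskolin and galanin both at EC90 stimulate the cells; cAMP rise reported by CNG channel membrane potential dye signal; 0% = forskolin plus galanin with DMSO and 100% = forskolin alone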
CHO parental Ca – counter-screen: ATP calcium response change in parental CHO cells | parental CHO-K1, ATP-induced calcium, Fluo-8 fluorescence | inhibition, % at 5.6 µM | 330,000 compounds, 0.63% hits | AID 463079;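 active means inhibition above that plate's mean sample inhibition plus 3 SD, cut at about 26% in these data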;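 further: 0% = ATP-challenged DMSO wells and 100% = DMSO wells without ATP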
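material = parental CHO cells | also added = ATP as calcium-mobilizing challenge | dosing = single point at 5.6 µM | detection = intracellular calcium via Fluo-8 no-wash fluorescent dye | read-out = % inhibition | benchmarks = low control ATP plus DMSO, high control DMSO only | repeats = one well per compound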
OX1R antag-1 – antagonists of human orexin 1 receptor (OX1R) | 330,000 compounds, 1.8% hits | inhibition, % at 6.6 µM | AID 485270 | OX1R-expressing cells, FRET antagonist read-out; in the data active means inhibition mostly above about 38%, no sharp cut-off; inactive means mostly below about 40%;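 further: 0% = agonist challenge alone and 100% = reference antagonist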
Target sequence (O43613 whole entry, looked up): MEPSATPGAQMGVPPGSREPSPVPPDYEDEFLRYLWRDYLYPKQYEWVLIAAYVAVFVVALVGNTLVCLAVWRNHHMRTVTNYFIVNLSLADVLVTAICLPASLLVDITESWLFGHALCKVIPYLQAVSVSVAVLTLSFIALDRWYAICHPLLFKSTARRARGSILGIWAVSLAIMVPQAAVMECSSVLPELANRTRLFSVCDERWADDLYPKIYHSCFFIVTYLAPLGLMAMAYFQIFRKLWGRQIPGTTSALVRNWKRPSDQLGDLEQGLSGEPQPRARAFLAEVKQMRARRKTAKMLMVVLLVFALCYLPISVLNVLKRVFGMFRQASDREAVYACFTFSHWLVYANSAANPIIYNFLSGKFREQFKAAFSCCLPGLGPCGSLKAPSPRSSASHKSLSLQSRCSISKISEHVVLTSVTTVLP
OX1R antag-2 – human HCRTR1 antagonism; O43613; CHO/OX1R cells, Fluo-8 calcium fluorescence, orexin A; inhibition, % at 5 µM; 330,000 compounds, 0.43% hits;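 active means inhibition above its plate's threshold, mean inhibition of all tested compounds on the plate plus 3 SD, cut at about 37% in these data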;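 further: 0% = orexin A challenge wells and 100% = SB-334867-A antagonist wells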
GPR7 antag – blocks human GPR7 receptor signaling; AID 1861; inhibition, % at 4.4 µM; GPR7-expressing cells, fluorescence antagonist assay; 290,000 compounds, 1.1% hits; in the data active means inhibition above about 16%, passing the limit was not always enough;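 further: cells stimulated with the agonist NPW; 0% = agonist with vehicle and 100% = vehicle without agonist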
Starred values were filed as active, the others as inactive; · = not tested or not shown.

SMILES	GalR3 antagonist	CHO parental Ca	OX1R antag-1	OX1R antag-2	GPR7 antag
CCOC(=O)c1sc2nc(CC(C)C)c3c(c2c1N)CCC3	3.5	-15.5	22.0	-25.6	3.5
CCOC(=O)c1c(C)oc2c1c(CN1CCN(CCO)CC1)c(O)c1ccccc12	-4.8	·	·	·	7.3
CC(=O)N1c2ccc(S(=O)(=O)NCC3CCC(C(=O)NC4CCCCC4C)CC3)cc2CC1C (stereo not given)	-5.0	-23.3	5.8	-26.9	-10.6
C=CCN=C1NC(c2ccc(Cl)cc2)C(C(=O)OC)=C(C)N1Cc1ccccc1C(F)(F)F (stereo not given)	-5.9	·	·	·	·
CCc1cc(C(=O)OCC(=O)NCCc2ccccc2)sc1C	-7.0	·	·	·	·
CCn1c(CNC(=O)c2cc(OC)c(OC)c(OC)c2)cc2ccccc21	-10.0	2.8	68.8*	4.5	1.3
C=CCc1cccc(/C=N/NC(=O)C(=O)Nc2ccc(C)cc2)c1O	-3.9	-13.5	48.8*	-15.7	-7.2
COc1ncnc2c1NC1=C(S2)C(=NCCC(=O)O)CC(C)(C)C1	-2.7	-6.8	71.5*	4.6	-1.2
CCC(C)c1ccc(NC(=S)NCCn2cc(Cl)cn2)cc1 (stereo not given)	1.3	45.1*	18.7	32.4	-9.3
Nc1c(Br)cc2c(c1Br)C(O)c1ccccc1-2 (stereo not given)	2.2	·	·	·	·
COc1ccc(S(=O)(=O)N(Cc2cccs2)C2CCCC2)cc1	1.9	44.2*	44.1	54.0*	-20.8
COc1ccc2oc3ccc(OC)cc3c(=O)c2c1	-1.3	-4.6	61.7*	-28.2	-0.1
CCN1CCN(CCCNC(=O)CN2C(=O)c3cccnc3Oc3ccc(Cl)cc32)CC1	-7.1	-1.4	11.5	-6.9	-25.4
COc1ccc(N2CCN(S(=O)(=O)c3ccc(OC)c(C(=O)N4CCCC4)c3)CC2)cc1	-10.0	-11.3	12.7	-14.5	-2.7
CC(C)(C)c1ccc(OCc2ccc(C(=O)NCc3cccnc3)o2)cc1	-7.9	36.6*	7.6	20.5	-7.4
COc1cccc(-c2cc(C(=O)Nc3cc(OC)c(OC)c(OC)c3)no2)c1	-8.4	-11.9	41.2*	-3.5	-9.1
COc1ccc([C@H]2/C=C\CN(S(=O)(=O)c3cccc4cccnc34)[C@@H](C)C(=O)N2Cc2ccc(F)cc2)cc1	-10.1	-9.9	69.9*	17.1	·
CC(=O)Nc1cc2c(cc1NC(=O)Cn1nc(-c3ccc4c(c3)OCCO4)ccc1=O)OCCO2	-0.8	-15.9	30.0	-9.5	-8.1
CC1CN(c2ccc(NC(=S)NNCCC#N)cc2)CC(C)O1 (stereo not given)	1.0	-23.0	13.1	-14.3	-6.1
CN(CCCC(=O)NCc1ccc2c(c1)OCO2)S(=O)(=O)c1ccc([N+](=O)[O-])cc1	-0.9	-0.4	66.3*	-12.8	13.7
Cc1ccc(C)c(OCC(=O)Nc2ccc3c(c2)OCO3)c1	·	-21.5	0.6	-25.8	-2.1
O=C(Nc1ccccc1F)c1ccc(CNS(=O)(=O)c2cccc(C(F)(F)F)c2)cc1	0.8	69.2*	5.9	-13.8	-0.6
CCOc1ccc(N=Nc2c(=O)[nH]n3c(=O)cc(C)[nH]c23)cc1	-0.9	-13.2	59.1*	-1.8	-4.1
COc1ccccc1Nc1nc(N)nc(CSc2nc(C)cc(C)n2)n1	-5.8	-15.9	10.8	-13.4	7.6
COc1cccc(-c2nn3c(-c4cccc(C)c4)nnc3s2)c1	-6.6	-28.7	57.3*	-4.5	-5.3
SMILES	GalR3 antagonist	CHO parental Ca	OX1R antag-1	OX1R antag-2	GPR7 antag
O=C(Cn1nc(-c2ccc3c(c2)OCCO3)ccc1=O)Nc1ccc(-n2cnnn2)cc1	-7.5	29.2*	14.8	10.1	-9.5
CCc1cc2c(nc1CC)CCCN2S(=O)(=O)c1cccs1	-3.8	·	·	·	·
COC(=O)c1ccc(NC(=O)c2ccc3nccnc3c2)cc1	-7.3	-14.7	39.3	-10.2	-5.6
O=C(Nc1nc2ccccc2s1)c1ccc(Cl)s1	-6.5	-12.0	43.4*	-7.9	-13.6
Fc1ccccc1-c1nc(NCc2ccco2)c2ccccc2n1	-4.7	-14.6	46.3	-30.7	1.9
O=C(c1cc2ccc([N+](=O)[O-])cc2oc1=O)N1CCOCC1	-0.3	-7.3	56.5*	-0.6	-11.6
CCN(CC)CC(=O)Nc1ccc(C)cc1C(=O)c1ccccc1	-7.9	-16.1	10.8	-16.7	-11.7
CC(=O)c1c(O)cc(=O)oc1-c1ccc(C)cc1	0.8	10.1	13.6	9.4	·
NS(=O)(=O)OCC1CCCCC1	1.1	-5.0	8.2	-1.6	10.3
Cc1cc(C)n(CC(=O)N/N=C/c2ccc([N+](=O)[O-])s2)n1	-3.7	-4.4	57.9*	-10.1	-3.4
COc1ccccc1NS(=O)(=O)c1cc(N/C(=N/S(=O)(=O)c2ccccc2)c2ccc(F)cc2)ccc1Cl	-0.6	·	·	·	·
C#CCNC(=O)C[C@H]1C[C@@]2(C(=O)OC)C(=C[C@H](C3CCCC3)O[C@@H]2C)N(CCCCCCCC)C1=O	-4.7	·	·	·	·
S=c1nc2ccccc2c2nc(-c3ccccc3)[nH]n12	-3.1	-6.2	64.8*	-4.0	-1.9
COc1ccc(Nc2cc(NCCCO)c([N+](=O)[O-])c3nonc23)cc1	-10.4	-16.4	49.0*	-6.4	1.4
O=C(Cn1cnc2c(nnn2Cc2ccccc2F)c1=O)OCc1ccccc1	-6.9	79.5*	10.1	68.5*	24.5
Nc1ccn([C@@H]2O[C@H](C(=O)NCC(=O)N3CCOCC3)[C@@H](O)[C@H]2O)c(=O)n1	-6.1	·	·	·	·
Cc1ccc(Cc2c(-c3ccco3)nc3c(C)cc(Br)cn23)cc1	34.5*	·	·	·	·
O=C(COC(=O)c1ccc2c(c1Cl)C(=O)c1ccccc1C2=O)NC1CCCCC1	-0.8	-16.8	16.2	-36.7	-7.7
CCCCCCc1cc2cc(C(N)=O)c(=N)oc2cc1O	·	-7.1	55.5*	-21.5	-6.2
COc1ccc(-c2cnc3c(NC=O)cc(-c4ccccc4OC)cn23)cc1OC	34.1*	·	·	·	·
COc1cccc(N=Nc2ccc3cccnc3c2O)c1	-11.2	83.1*	14.7	53.0*	3.9
COc1ccc(NS(=O)(=O)c2ccc(-c3coc(C)n3)cc2)cc1	-7.0	10.5	19.8	15.3	-3.4
Cn1c(=O)cc(SCC(=O)NCc2ccco2)c2ccccc21	-3.0	-4.5	13.3	-12.2	-4.5
CC1=C(C)CC(C(=O)NCc2ccccc2F)C(C(=O)O)C1 (stereo not given)	-6.7	2.0	-2.1	-3.2	-3.7
CCOC(=O)c1nn(-c2cccc(Cl)c2)c2nc(Nc3ccccc3)cc(=O)n12	-3.8	0.0	8.5	-4.6	-6.2
O=C(OCC(=O)N1N=C(c2ccc(Cl)cc2)CC1c1ccco1)c1cncc(Br)c1 (stereo not given)	-4.3	-25.7	7.4	-22.3	·
Cc1ccc(C2C=C(c3ccccc3)Nc3ncnn32)cc1 (stereo not given)	-3.2	-11.6	21.9	-17.9	·
Cc1cc(C(C#N)c2ccc(Cl)cc2)c(Cl)cc1NC(=O)c1cc(I)cc(I)c1O (stereo not given)	-1.2	47.0*	62.1*	28.5	·
COc1ccc(CNc2cc(NCCCO)c([N+](=O)[O-])c3nonc23)cc1	-6.6	-10.7	37.9	-12.1	-6.5
